These results are taken from ChEMBL document CHEMBL1949600, “Lipophilic hydroxytyrosol esters: fatty acid conjugates for potential topical administration” (J Nat Prod, 2011).

The structures appear in SMILES notation.

Data set [1] is described as follows: Percutaneous permeability through human SCE membrane in Franz diffusion cell after 12 hrs by UV-Vis spectrophotometry relative to hydroxytyrosol. It is filed as ADME. In a few lines: (§1)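 Franz cells (0.75 cm² area, 4.75 mL receptor) with human stratum corneum/viable epidermis from fresh abdominal surgical skin, used within 24 h of removal. Non-occlusive, 36 ± 1 °C. Receptor sampled hourly up to 12 h, each sample replaced with fresh phase. UV-vis at each compound's λmax against calibration (0.5–25 μg/mL in EtOH). At least three cells, triplicate, mean ± SD.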

Data set [2] can be described thus: Octanol-water partition coefficient, log Kow of the compound by HPLC analysis. It is filed as physicochemical. Conditions: read-out: log KOW. In a few lines:
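Reversed-phase HPLC method for log Kow, calibrated with reference standards of known log Kow. Naphthalene (log Kow 3.3) was the most lipophilic standard. Compounds too lipophilic to be resolved were assigned a log Kow above 3.3.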

Data set [3] in a line: Percutaneous permeability through human SCE membrane in Franz diffusion cell after 12 hrs by UV-Vis spectrophotometry. It is filed as ADME. The method in brief: as §1

For the molecule `CCCCCCCC/C=C\CCCCCCCC(=O)OCCc1ccc(O)c(O)c1`, the “fold change (FC)” value in data set [1] is given as 3.6. The logP in data set [2] was over 3.3.

For `CCCCCCCC/C=C/CCCCCCCC(=O)OCCc1ccc(O)c(O)c1`, the logP in data set [2] is over 3.3.

For `CCCCC/C=C\C/C=C\CCCCCCCC(=O)OCCc1ccc(O)c(O)c1`, the “fold change (FC)” value in data set [1] is listed as 2.2. In addition, the permeability in data set [3] stood at 60.52%. Besides, the logP in data set [2] was over 3.3.

With `CCCC(=O)OCCc1ccc(O)c(O)c1` [HYDROXYTYROSOL BUTANOATE], the “fold change (FC)” value in data set [1] stood at 1.8. Further, in data set [2], the logP was 1.64.

For `CCCCCCCCCC(=O)OCCc1ccc(O)c(O)c1` [HYDROXYTYROSOL DECANOATE], the “fold change (FC)” value in data set [1] turned out to be 2.2. Also, in data set [3], the permeability was 64.18%. In addition, in data set [2], the logP was over 3.3.

`CCCCCCCCCCCCCCCC(=O)OCCc1ccc(O)c(O)c1` [HYDROXYTYROSOL PALMITATE]: the “fold change (FC)” value in data set [1] amounted to 1.7. Moreover, the logP in data set [2] is over 3.3.

Consider `CCCCCCCCCCCCCCCCCC(=O)OCCc1ccc(O)c(O)c1` [HYDROXYTYROSOL STERATE], for which, in data set [1], the “fold change (FC)” value came out at 1.7. Moreover, in data set [2], the logP is over 3.3.

Turning to `OCCc1ccc(O)c(O)c1` [HYDROXYTYROSOL], in data set [2], the logP is 0.809.
